This is a sample that favours compounds with a hit; in the whole collection about 1.1% have one here.
core dimer inh – blocks dimerization of HCV core protein | inhibition, % at 5 µM | TR-FRET GST/Flag-core106 dimerization, 1536-well | hit rate 0.33% among 300,000;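 active = inhibition above the mean of all tested compounds plus 3 SD, set per screening campaign, cut at about 45% in these data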
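Assay system: GST-tagged and Flag-tagged HCV core protein residues 1-106 / Times: compound-protein-antibody incubation 4 h at 22.5 °C / Signal: time-resolved FRET, ex 340 nm, em 617 and 671 nm / Evaluation: % inhibition based on acceptor/donor emission ratio / Benchmarks: wells lacking GST-core106 and wells with excess unlabelled core106 / Repeats: singlicate, one well per compound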
NR2E3 ag-1 – human photoreceptor-specific nuclear receptor agonism | Q9Y5X4 | CHO-S Gal4-NCOR/VP16-NR2E3 two-hybrid, luciferase | inhibition of corepressor binding, % at 3.98 µM | hit rate 0.35% among 360,000;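 active = inhibition above the mean of all tested compounds plus 3 SD, cut at about 70% in these data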;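 also: 0% = DMSO with NR2E3 transfected cells and 100% = cells lacking NR2E3 construct; higher means lower luciferase signal from less NR2E3 corepressor binding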
DAGLB inh – diacylglycerol lipase beta (human) inhibition; Q8NCG7; HEK293T DAGLB membrane lysate, EnzChek fluorogenic substrate; inhibition, % at 5.17 µM; hit rate 0.059% among 340,000; AID 504411; in the data active = inhibition above about 34%;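 also: 0% = enzyme with vehicle and 100% = wells lacking enzyme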
Target sequence (Q8NCG7 whole entry, looked up): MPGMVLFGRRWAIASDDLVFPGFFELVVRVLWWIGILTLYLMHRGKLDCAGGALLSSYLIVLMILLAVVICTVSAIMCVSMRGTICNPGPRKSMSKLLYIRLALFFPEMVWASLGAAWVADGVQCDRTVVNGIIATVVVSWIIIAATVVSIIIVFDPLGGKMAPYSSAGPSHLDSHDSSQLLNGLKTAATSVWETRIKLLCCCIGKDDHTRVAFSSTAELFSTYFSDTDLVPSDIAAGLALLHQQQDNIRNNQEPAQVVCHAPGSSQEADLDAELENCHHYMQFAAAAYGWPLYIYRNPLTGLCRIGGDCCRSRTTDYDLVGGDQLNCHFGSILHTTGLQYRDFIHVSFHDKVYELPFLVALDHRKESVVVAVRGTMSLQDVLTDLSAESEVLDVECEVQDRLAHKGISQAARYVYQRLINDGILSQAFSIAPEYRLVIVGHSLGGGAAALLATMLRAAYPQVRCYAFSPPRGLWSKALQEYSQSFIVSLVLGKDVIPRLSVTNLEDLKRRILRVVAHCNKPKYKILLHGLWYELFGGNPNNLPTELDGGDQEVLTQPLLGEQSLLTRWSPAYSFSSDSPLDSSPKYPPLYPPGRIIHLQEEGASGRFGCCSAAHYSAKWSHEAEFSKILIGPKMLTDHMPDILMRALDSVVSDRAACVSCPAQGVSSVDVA
NR2E3 ag-2 – agonists of human nuclear receptor NR2E3; Q9Y5X4; GST-NR2E3/biotin-RetCOR TR-FRET, 1536-well; inhibition of corepressor binding, % at 4.78 µM; hit rate 0.12% among 320,000;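 active = percent inhibition above the cutoff of mean plus 3 SD of all tested compounds, set per screening campaign, cut at about 20% in these data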;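 also: 0% = DMSO wells and 100% = biotin wells as full block of FRET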
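System: GST-tagged NR2E3 plus biotinylated RetCOR corepressor; Buffer or medium: pH 7.5 Tris-based buffer; Probe or stimulus: RetCOR corepressor, biotinylated, 7 nM; Doses: compound at 4.8 µM, single dose; Schedule: 5 h incubation at 4 °C; Technique: time-resolved FRET; Evaluation: percent inhibition of TR-FRET ratio; Replication: one well per compound, singlicate testing.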
MT1-MMP act inh – inhibitors of human MT1-MMP activation. HT1080 RFP-PRO-GFP cells, GFP/RFP ratio fluorescence, overnight; percent of plate control window, DMSO zero. hit rate 0.061% among 360,000. P50281. GFP/RFP ratio change, % at 20 µM;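 active = GFP/RFP ratio change of at least 30% with cell ATP level not reduced by more than half and red fluorescence within 50% of control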
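Assay system: HT1080 RFP-PRO-GFP cells. Benchmarks: DMSO vehicle wells and RFP-L50D-GFP reporter cell wells. Times: overnight cell settling, then overnight compound exposure, 37 °C, 5% CO2. Compound: 20 µM single dose, 1% DMSO. Read-out basis: GFP/RFP fluorescence ratio.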
Vif inh – HIV Vif inhibition; inhibition, % at 7.49 µM; HEK293T cells, Vif self-association by quenched fluorescence, imaging, 24 h; hit rate 0.35% among 340,000; AID 602346; in the data active = inhibition above about 50%, passing the limit was not always enough
NR2E3 ag conf – confirmation of human NR2E3 agonists. shares compounds with NR2E3 ag-1. CHO-S mammalian two-hybrid NR2E3-NCOR, luciferase luminescence. inhibition, % at 3.98 µM. hit rate 51% among 2,300. AID 624378;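 active = average inhibition above a cutoff equal to the mean inhibition of all tested compounds plus one SD, cut at about 70% in these data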;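 also: 0% = DMSO in NR2E3 cells and 100% = DMSO in cells lacking NR2E3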
VP16 counter – reduces GAL4-VP16 reporter signal in NR2E3 counterscreen; shares compounds with NR2E3 ag-1; CHO-S GAL4-VP16 luciferase reporter, luminescence; hit rate 29% among 2,300; inhibition, % at 3.98 µM;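 active = mean inhibition above a cutoff equal to the average over all tested compounds plus one standard deviation, cut at about 70% in these data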;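 also: luciferase from a UAS reporter driven by GAL4-VP16 transactivation; 0% = DMSO with VP16-transfected cells and 100% = DMSO with cells lacking VP16; higher means less reporter light so more repression of VP16 activity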
* hit, by the source's call.

Cc1c(C(=O)Nc2ccc(Oc3ccccc3)cc2)sc2nc3n(c(=O)c12)CCC3 was read as core dimer inh 9.1, NR2E3 ag-1 69.7, DAGLB inh 2.0, NR2E3 ag-2 -2.0, MT1-MMP act inh -5.9, Vif inh -19.8, NR2E3 ag conf 87.2* and VP16 counter 54.2.
C#CCN(C(=O)c1ccc(OC)c(OC2CCN(C(C)C)CC2)c1)C1CCCCC1 was read as NR2E3 ag-1 11.9, DAGLB inh 1.5, MT1-MMP act inh -0.3 and Vif inh -5.7.
For CCOc1ccccc1-n1nnnc1SCC(=O)NC(=O)Cc1ccccc1 the results were NR2E3 ag-1 -23.9, DAGLB inh -5.1, MT1-MMP act inh -1.5 and Vif inh -10.4.
`CC(NC(=O)c1ccccc1NC(=O)c1ccccc1)C(=O)N1CCOCC1` (stereo unspecified) gave core dimer inh 6.6, NR2E3 ag-1 -6.7, DAGLB inh -1.7, NR2E3 ag-2 1.5, MT1-MMP act inh 0.8 and Vif inh -3.3.
Screening Cn1cc([C@]2(O)C(=O)Nc3ccc(OC(F)(F)F)cc32)c2ccccc21 returned MT1-MMP act inh 4.8.
Screening CC(C)NC(=O)C1(C)CCCN1C(=O)c1cc(C#N)cs1 (stereo unspecified) returned NR2E3 ag-1 2.9, MT1-MMP act inh 1.2 and Vif inh -3.6.
`Cc1ccc(S(=O)(=O)N2[C@@H](c3ccc(Cl)c(Cl)c3)C(C(=O)O)=C[C@H]2C(C)(C)C)cc1` gave NR2E3 ag-1 62.2, DAGLB inh 10.9, MT1-MMP act inh 1.9, NR2E3 ag conf 41.3 and VP16 counter 34.5.
For Cc1cc(C)nc(SCC(=O)Nc2sc3c(c2C#N)CCC(C)C3)n1 (stereo unspecified) the results were core dimer inh 12.5, NR2E3 ag-1 70.7*, DAGLB inh -3.6, NR2E3 ag-2 -2.5, MT1-MMP act inh 12.9, NR2E3 ag conf 73.8* and VP16 counter 77.3*.
Screening Cc1ccc(NS(=O)(=O)c2ccc(C(=O)N3CCN(c4ccccn4)CC3)cc2)cc1 returned core dimer inh 12.9, NR2E3 ag-1 67.8, DAGLB inh 3.3, NR2E3 ag-2 2.2, MT1-MMP act inh -4.4, Vif inh -0.3, NR2E3 ag conf 67.7 and VP16 counter 53.7.
For CCC(=O)Nc1cc2nn(-c3ccc(C)cc3)nc2cc1C the results were core dimer inh 3.2, NR2E3 ag-1 48.7, DAGLB inh -0.1, NR2E3 ag-2 2.1, MT1-MMP act inh -3.0, Vif inh -2.8, NR2E3 ag conf -23.4 and VP16 counter -99.2.
For CCN(CC)CC(C)(C)C(=O)/C=C/c1ccc(/C=C/C(=O)C(C)(C)CN(CC)CC)cc1 the results were NR2E3 ag-1 102.9*, DAGLB inh -3.3, MT1-MMP act inh -20.8, Vif inh 24.4, NR2E3 ag conf 96.1* and VP16 counter 55.9.
For C=CCOc1ccc(CN(C)c2ccc(S(=O)(=O)N3CCN(C)CC3)cc2[N+](=O)[O-])cc1 the results were NR2E3 ag-1 -4.0, DAGLB inh 0.2, NR2E3 ag-2 2.4, MT1-MMP act inh 2.5 and Vif inh -29.3.
Screening Cc1cccc(Nc2nc(N3CCOCC3)nc(N3CCOCC3)n2)c1 returned core dimer inh -1.9, NR2E3 ag-1 56.9, DAGLB inh -3.1, NR2E3 ag-2 2.3, MT1-MMP act inh -7.2, Vif inh -3.9, NR2E3 ag conf 55.6 and VP16 counter 29.5.
`CC1CCCCC1NC(=O)CN1CCC(NC(=O)C(C)(C)C)CC1` (stereo unspecified) gave NR2E3 ag-1 -9.2, DAGLB inh -0.3, MT1-MMP act inh 2.6 and Vif inh 4.7.
CC(CNC(=O)c1cc(COc2ccc3ncccc3c2)on1)c1ccccc1 (stereo unspecified) was read as core dimer inh 2.1, NR2E3 ag-1 105.0*, DAGLB inh 0.7, NR2E3 ag-2 0.3, MT1-MMP act inh -1.9, NR2E3 ag conf 95.9* and VP16 counter 80.1*.
Screening Cc1cc(C)c(C(=O)/C=C/c2cccc3ccccc23)c(=O)[nH]1 returned core dimer inh 10.4, NR2E3 ag-1 62.8, DAGLB inh 8.7, NR2E3 ag-2 -1.4, MT1-MMP act inh -14.6, Vif inh -1.0, NR2E3 ag conf 13.8 and VP16 counter 30.6.
COC(=O)/C=C/c1ccc2c(c1)OCO2 was read as core dimer inh -0.3, NR2E3 ag-1 3.9, DAGLB inh -2.9, NR2E3 ag-2 -0.1, MT1-MMP act inh -0.2 and Vif inh 21.8.
Screening CCC(=O)N1CCc2cc(S(=O)(=O)CCC(=O)Nc3cccc(C)n3)ccc21 returned core dimer inh 7.7, NR2E3 ag-1 -15.2, DAGLB inh -0.4, NR2E3 ag-2 -2.7, MT1-MMP act inh -4.8 and Vif inh -1.0.
Clc1cccc(CSc2nnc(-c3cccnc3)n2Cc2ccco2)c1 was read as core dimer inh 4.0, NR2E3 ag-1 21.1, DAGLB inh -2.6, NR2E3 ag-2 0.6, MT1-MMP act inh 2.9 and Vif inh -4.0.
Screening NC(=O)CC(NC(=O)c1ccc(Br)cc1)c1ccc(N2CCCCCC2)c([N+](=O)[O-])c1 (stereo unspecified) returned core dimer inh 8.5, NR2E3 ag-1 48.2, DAGLB inh 13.0, NR2E3 ag-2 -0.3, MT1-MMP act inh 4.0, Vif inh 9.1, NR2E3 ag conf 16.9 and VP16 counter 27.2.
Screening O=[N+]([O-])c1ccc(Cl)cc1N/N=C/c1ccncc1 returned core dimer inh 17.0, NR2E3 ag-1 19.3, DAGLB inh 1.5, NR2E3 ag-2 1.0, MT1-MMP act inh 2.8 and Vif inh 12.0.
Screening Cn1nc(CC(=O)NCc2ccc(C(F)(F)F)cc2)c2ccccc2c1=O returned core dimer inh 0.0, NR2E3 ag-1 67.4, DAGLB inh -1.9, NR2E3 ag-2 2.9, MT1-MMP act inh 5.7, Vif inh -15.5, NR2E3 ag conf 91.3* and VP16 counter 78.8*.
COc1cc(-c2coc3c(C(=O)NCc4ccc(OC)c(OC)c4)cccc23)ccc1O was read as NR2E3 ag-1 52.8, MT1-MMP act inh 6.6, Vif inh -33.0, NR2E3 ag conf 60.9 and VP16 counter 30.0.

Compound activity as filed in PubChem.
